FGF22 binding – FGF22 (human) thermal shift binding. Q9HCT0. recombinant FGF22 thermal shift, SYPRO orange fluorescence; percent of sucrose octasulfate shift, DMSO zero. activity (Tm shift, normalised), % at 9.99 µM. 340,000 compounds, 1.5% hits;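 active means mean Tm shift, scaled 0 neutral to 100 positive control, at about 1.3% or above, every replicate too, limit read from the data; inconclusive means no clear call, values can overlap the other calls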
Target sequence (Q9HCT0 whole entry, looked up): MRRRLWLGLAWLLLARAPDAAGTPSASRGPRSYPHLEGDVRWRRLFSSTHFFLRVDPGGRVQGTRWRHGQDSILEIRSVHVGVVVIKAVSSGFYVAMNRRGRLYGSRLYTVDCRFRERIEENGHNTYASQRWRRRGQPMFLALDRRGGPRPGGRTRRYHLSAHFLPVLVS
XiGFP reactiv – X-chromosome reactivation activator | XiGFP mouse fibroblasts, % GFP-positive cells imaging, 3 d; cells co-treated with 5-aza-dC sensitizer; scaled so ellipticine positive control = 100% | activation, % at 7.58 µM | 360,000 compounds, 0.055% hits;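 active means mean normalized replicate activation at least 10% and every replicate at or above 10%; inconclusive means only one of the two criteria met; inactive means mean below 10% and not all replicates reach 10%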
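Assay system – SV40-immortalized XiGFP fibroblast cells, line 68-5-11 · Buffer or medium – DMEM supplemented with 5-aza-dC as sensitizing agent · Dosing – one concentration, pinned · Benchmarks – positive control ellipticine, 6 µM final · Times – 3 days compound exposure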
E-selectin induc – E-selectin induction on HUVECs | P16581 | 260,000 compounds, 0.37% hits | activation, % at 7.58 µM | AID 686992 | HUVEC E-selectin immunofluorescence imaging; normalized: neutral wells 0, TNF-alpha wells 100;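 active means mean E-selectin-positive cell signal at least 10% of the positive control, reached in at least 60% of replicates, without over 20% cell loss; inconclusive means no rule given, readout overlaps actives, possibly toxicity-flagged; inactive means the rest, including those meeting only one limit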
Target sequence (P16581 whole entry, looked up): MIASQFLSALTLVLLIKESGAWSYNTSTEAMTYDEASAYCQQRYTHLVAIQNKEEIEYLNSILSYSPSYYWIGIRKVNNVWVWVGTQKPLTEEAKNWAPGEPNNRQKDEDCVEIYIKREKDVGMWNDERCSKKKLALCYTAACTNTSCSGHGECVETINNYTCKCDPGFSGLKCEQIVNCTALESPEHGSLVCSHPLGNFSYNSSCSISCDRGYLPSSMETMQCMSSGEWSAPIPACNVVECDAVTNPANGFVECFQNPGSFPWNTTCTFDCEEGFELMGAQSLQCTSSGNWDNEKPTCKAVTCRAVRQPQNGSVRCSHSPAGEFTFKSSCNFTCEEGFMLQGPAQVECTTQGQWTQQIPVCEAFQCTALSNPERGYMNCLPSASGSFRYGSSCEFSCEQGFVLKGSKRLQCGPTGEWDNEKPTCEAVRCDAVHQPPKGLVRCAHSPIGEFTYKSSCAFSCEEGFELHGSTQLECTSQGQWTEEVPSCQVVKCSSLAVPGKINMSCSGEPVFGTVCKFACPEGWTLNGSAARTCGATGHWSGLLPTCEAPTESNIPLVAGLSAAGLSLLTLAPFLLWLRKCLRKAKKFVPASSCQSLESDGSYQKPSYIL
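Material: HUVEC primary endothelial cells; Amount: 3,000 cells per well; Dosing: single concentration; Medium: EGM-2 growth medium on 0.1% gelatin-coated wells; Read-out basis: percent E-selectin-positive cells; Signal: immunofluorescence imaging; Control set: TNF-alpha, DMSO.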
Statin myotox sup – protects C2C12 myotubes from simvastatin toxicity; ATP luminescence, 48 h; scaled: DMSO 0, geranylgeraniol control 100; rescue of ATP level, % at 7.49 µM; 330,000 compounds, 0.78% hits; AID 602340;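 active means mean ATP rescue above about 67%, or every replicate alone reaching that limit, limit read from the data, passing the limit was not always enough; inconclusive means no clear call, values can overlap the other calls; inactive means mean under the limit and some replicate under it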;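 further: myotubes were challenged with 10 µM simvastatin during compound exposure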
PglD DTNB – PglD (C. jejuni) enzyme inhibition; purified PglD enzyme, DTNB colorimetric CoA detection; inhibition, % at 12.5 µM; 360,000 compounds, 0.098% hits; in the data active means inhibition above about 16%, passing the limit was not always enough; inconclusive means no clear call, values can overlap the other calls
DENV2 CPE – DENV2-induced cell death inhibition; DENV2-infected cells, cytopathic effect rescue, plate reader; CPE inhibition, % at 9.99 µM; 350,000 compounds, 1.7% hits; AID 651640; in the data active means CPE inhibition above about 20%, passing the limit was not always enough; inconclusive means no clear call, values can overlap the other calls; tested in BHK-21 cells
Large screens that a line does not name were inactive. This is a sample that favours compounds with a hit; in the whole collection about 3.3% have one here.

COc1cccc2c1OCC/C2=N\NC(=O)C(C)Oc1ccc([N+](=O)[O-])cc1 (configuration not stated)	FGF22 binding 62 (no result: E-selectin induc, Statin myotox sup, PglD DTNB)
COc1cccc(C(=O)NCC(=O)N/N=C/c2cccc(OC(=O)c3ccc([N+](=O)[O-])cc3)c2)c1	FGF22 binding 43.4 (no result: E-selectin induc, Statin myotox sup, PglD DTNB)
C[C@H]1CN([C@@H](C)CO)C(=O)c2cccc(NC(=O)c3cnccn3)c2O[C@@H]1CN(C)Cc1ccc2c(c1)OCO2	DENV2 CPE 24.2
C=CCc1cccc(CNc2c(C)cc(C)cc2C)c1O	FGF22 binding 43.7, DENV2 CPE inconclusive (no result: Statin myotox sup, PglD DTNB)
CCC(CC)C(=O)c1c[nH]c(C(=O)NCC2CCCO2)c1 (configuration not stated)	Statin myotox sup 107 (no result: FGF22 binding, XiGFP reactiv, E-selectin induc, DENV2 CPE)
CO[C@H]1CN(C)C(=O)c2ccc(NC(=O)CC(F)(F)F)cc2OC[C@H](C)N(S(=O)(=O)c2cn(C)cn2)C[C@H]1C	none
Cc1ccc(CSc2ncnc3onc(C)c23)cc1	none (no result: E-selectin induc, Statin myotox sup, PglD DTNB)
CCCCC(CC)C(=O)Nc1cc(C(=O)NCc2ccc(C)cc2)ccc1N1CCC2(CC1)CC(c1ccccc1)=NO2 (configuration not stated)	none
CN(CC(=O)Nc1c(Cl)cccc1Cl)CC(=O)N(C)C1(C#N)CCCCC1	FGF22 binding 43, DENV2 CPE inconclusive
CCCSc1nc(N)c2c3c(sc2n1)CN(C)CC3	Statin myotox sup 99 (no result: FGF22 binding, XiGFP reactiv, E-selectin induc, DENV2 CPE)
COc1ccccc1NS(=O)(=O)NC(=O)c1c(C)[nH]c2ccccc12	none (no result: E-selectin induc)
C[C@H]1CN([C@@H](C)CO)C(=O)c2cc(C#Cc3ccncc3)cnc2O[C@H]1CN(C)C(=O)CN(C)C	none (no result: Statin myotox sup, PglD DTNB)
Cc1nn(C)cc1NC(=O)C[C@@H]1CC[C@@H]2[C@@H](COc3ccc(NC(=O)NC(C)C)cc3C(=O)N2C)O1	none
Cc1ccc(C(=O)Nc2nnc(CC(=O)N/N=C/c3ccncc3)s2)cc1	FGF22 binding 44 (no result: E-selectin induc, Statin myotox sup, PglD DTNB)
CC(C)(O)C#Cc1ccc([C@@H]2[C@@H](CO)N3CCCCN(C(=O)c4ccncc4)C[C@H]23)cc1	none (no result: DENV2 CPE)
O=C(NCc1ccco1)c1ccccc1NS(=O)(=O)c1ccc2c(c1)OCCO2	Statin myotox sup 108.6 (no result: FGF22 binding, XiGFP reactiv, E-selectin induc, DENV2 CPE)
Cc1noc(C)c1NC(=O)Nc1ccc2c(c1)C(=O)N([C@H](C)CO)C[C@H](C)[C@H](CN(C)Cc1ccc(C(=O)Nc3ccccc3N)cc1)O2	DENV2 CPE 22 (no result: E-selectin induc)
C[C@@H]1CN([C@@H](C)CO)C(=O)c2cc(NC(=O)CCC(F)(F)F)ccc2O[C@@H]1CN(C)Cc1ccc(Oc2ccccc2)cc1	none (no result: Statin myotox sup)
C[C@@H]1CN([C@H](C)CO)C(=O)Cc2cc(NC(=O)Cc3ccccc3)ccc2O[C@H]1CN(C)S(C)(=O)=O	E-selectin induc 68
COc1ccc(C(CCN2CCN(c3ccccc3)CC2)c2c(OC)cc(OC)c3c(-c4ccccc4)cc(=O)oc23)cc1 (configuration not stated)	DENV2 CPE 59 (no result: E-selectin induc)
C[C@@H]1CCCCO[C@H](CN(C)Cc2ccc(C(=O)Nc3ccccc3N)cc2)[C@@H](C)CN([C@@H](C)CO)C(=O)c2cc(N(C)C)ccc2O1	none (no result: FGF22 binding, E-selectin induc, Statin myotox sup, PglD DTNB, DENV2 CPE)
CCOC(=O)c1c(C)[nH]c(C(=O)COC(=O)C2CC(=O)N(Cc3ccccc3)C2)c1C (configuration not stated)	Statin myotox sup 92 (no result: FGF22 binding, XiGFP reactiv, E-selectin induc, DENV2 CPE)
CC(C)NC(=O)Nc1ccc2c(c1)CC(=O)N([C@@H](C)CO)C[C@H](C)[C@H](CN(C)Cc1ccc(C(=O)O)cc1)O2	E-selectin induc 42
c1ccc(CNc2nc(-c3cccs3)nc3ccccc23)cc1	FGF22 binding 43 (no result: E-selectin induc, Statin myotox sup, PglD DTNB)
CCCC#Cc1ccc([C@@H]2[C@H](CO)N3CCCCN(CC4CCOCC4)C[C@@H]23)cc1	DENV2 CPE 46
COc1ccccc1-c1cn(CC[C@H]2CC[C@H](NC(=O)C3CCC3)[C@H](CO)O2)nn1	DENV2 CPE 35
COc1ccc(C#Cc2ccc([C@@H]3[C@H](CO)N4CCCCN(C(=O)Nc5ccccc5)C[C@@H]34)cc2)cc1	DENV2 CPE 34 (no result: Statin myotox sup)
C[C@@H]1CN([C@H](C)CO)C(=O)c2cc(NS(=O)(=O)c3ccc(Cl)cc3)ccc2O[C@@H](C)CCCCO[C@@H]1CN(C)C(=O)c1ccncc1	none (no result: Statin myotox sup)
Cc1[nH][nH]c(=O)c1C=Nc1ccc(C(F)(F)F)cc1	none (no result: Statin myotox sup, PglD DTNB)
O=C1C=CC(O)C2(CO)OC12 (configuration not stated)	DENV2 CPE 25
C[C@H]1CN([C@@H](C)CO)C(=O)c2cc(NC(=O)NC3CCCCC3)ccc2O[C@@H]1CN(C)S(=O)(=O)c1ccc(Cl)cc1	E-selectin induc 449
CCCn1c(O)c(C=Nc2ccccc2)sc1=S	none
CO[C@H]1CN(C)C(=O)c2ccc(NC(C)=O)cc2OC[C@@H](C)N(C(=O)c2ccncc2)C[C@H]1C	none
C[C@H]1CN([C@@H](C)CO)S(=O)(=O)c2ccc(-c3ccc(F)cc3)cc2O[C@@H]1CN(C)C(=O)C1CCCCC1	DENV2 CPE 52.2
C[C@@H]1CN([C@H](C)CO)C(=O)c2cc(-c3ccccc3)cnc2O[C@@H]1CN(C)C(=O)Nc1ccccc1F	none
CCC(=O)N(C)C[C@@H]1Oc2ncc(-c3ccccc3F)cc2C(=O)N([C@@H](C)CO)C[C@@H]1C	none
C[C@H]1CCCCO[C@H](CN(C)Cc2ccc3c(c2)OCO3)[C@@H](C)CN([C@@H](C)CO)C(=O)c2cc(NC(=O)CCC(F)(F)F)ccc2O1	none (no result: Statin myotox sup)
O=C(CNC(=O)c1cccc(Br)c1)N/N=C/c1ccc[nH]1	FGF22 binding 43 (no result: E-selectin induc, Statin myotox sup, PglD DTNB)
CCC(=O)N1CCCCN2[C@@H](CO)[C@@H](c3ccc(-c4cccnc4)cc3)[C@@H]2C1	none
Cc1ccccc1Nc1nc(N)nc(-c2oc3ccccc3c2C)n1	DENV2 CPE 69 (no result: E-selectin induc, Statin myotox sup)
Cc1c(C(=O)N2CCN(C)CC2)oc2ccc(Br)cc12	none
CCOc1ccccc1NC(=O)c1ccc(OCC)c([N+](=O)[O-])c1	none (no result: E-selectin induc, Statin myotox sup, PglD DTNB)
CO[C@H]1CN(C)C(=O)c2ccc(NC(=O)Nc3ccccc3)cc2OC[C@H](C)NC[C@H]1C	none
C[C@H](CO)N1C[C@H](C)[C@H](CN(C)Cc2ccncc2)Oc2ccc(NS(C)(=O)=O)cc2CC1=O	E-selectin induc 257
O=C(Nc1ccccc1F)N[C@H]1CC[C@H](CCNC(=O)C2CCCCC2)O[C@@H]1CO	none
O=C(C[C@@H]1CC[C@@H]2[C@H](COC[C@H](O)CN2Cc2cc(F)ccc2F)O1)NCc1ccc(F)cc1	none
Cc1ccc(CNC(=O)CN(C2CCCCC2)S(C)(=O)=O)cc1	none (no result: FGF22 binding, XiGFP reactiv, E-selectin induc, DENV2 CPE)
Cc1ccc(C)n1-c1ccc(-c2ccn[nH]2)cc1	FGF22 binding 42.9
CCn1c(=O)n(CC)c2cc(N3CCCC3)c(NC(=O)c3ccc(C)cc3)cc21	DENV2 CPE 36 (no result: E-selectin induc)
Cn1cc(C=O)c2ccccc21	none (no result: E-selectin induc, Statin myotox sup, PglD DTNB)
CCC(=O)N1C[C@H](C)[C@@H](OC)CN(C)C(=O)c2cc(NC(=O)NC3CCCC3)ccc2OC[C@@H]1C	none (no result: Statin myotox sup, PglD DTNB)

Assay outcomes as filed in PubChem.
